# Measurements taken from ChEMBL document CHEMBL4196175, “First SAR Study for Overriding NRAS Mutant Driven Acute Myeloid Leukemia” (J Med Chem, 2018).
# Activity calls are given as the source filed them. The rule behind the calls is not given here.
# Columns and labels:
# OCI-AML-3 [1] = experiment: Induction of apoptosis in human OCI-AML3 cells harboring NRAS Q61L mutant assessed as increase in cleaved PARP levels at 1 uM after 24 hrs by Western blot analysis; format: functional, cell-based
# How it was run: (§1)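 Cells treated 24 h with indicated concentrations (1 µM; 5 µM also used in Ba/F3-NRAS-G12D); cleaved PARP, cleaved caspase 3, bcl-2 and MCL1 detected by western blot with actin as loading control.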
# OCI-AML-3 [2] = experiment: Induction of apoptosis in human OCI-AML3 cells harboring NRAS Q61L mutant assessed as decrease in mcl1 levels at 1 uM after 24 hrs by Western blot analysis; format: functional, cell-based; how it was run: as §1
# BaF3 [3] = experiment: Induction of apoptosis in mouse BA/F3 cells expressing NRAS-G12D mutant assessed as decrease in MCL1 levels at 1 uM after 24 hrs by Western blot analysis; format: functional, cell-based; how it was run: as §1
# OCI-AML-3 [4] = experiment: Cell cycle arrest in human OCI-AML3 cells harboring NRAS Q61L mutant assessed as accumulation at G0/G1 phase at 1 uM after 24 hrs by propidium iodide staining based FACS analysis; format: functional
# How it was run: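 OCI-AML3 cells treated 24 h at indicated concentrations, including 1 µM; cell-cycle phase distribution measured by flow cytometry after propidium iodide staining.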
# OCI-AML-3 [5] = experiment: Induction of apoptosis in human OCI-AML3 cells harboring NRAS Q61L mutant assessed as increase in apoptotic cells at 1 uM after 24 hrs by annexin V/propidium iodide staining based FACS analysis relative to control; format: functional
# How it was run: (§2)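 Apoptosis scored by flow cytometry after FITC-annexin V/propidium iodide dual staining following 24 h exposure, at 1 µM or a range of indicated concentrations; three independent experiments, mean with SD, one-way ANOVA.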
# [6] = target: T1, Mitogen-activated protein kinase kinase kinase kinase 2 (Homo sapiens) (UniProt Q12851); experiment: Inhibition of GCK in human OCI-AML3 cells harboring NRAS Q61L mutant assessed as reduction in p38 phosphorylation at Thr180/Tyr182 after 2 hrs by Western blot analysis; format: cell-based
# T1 sequence (whole entry): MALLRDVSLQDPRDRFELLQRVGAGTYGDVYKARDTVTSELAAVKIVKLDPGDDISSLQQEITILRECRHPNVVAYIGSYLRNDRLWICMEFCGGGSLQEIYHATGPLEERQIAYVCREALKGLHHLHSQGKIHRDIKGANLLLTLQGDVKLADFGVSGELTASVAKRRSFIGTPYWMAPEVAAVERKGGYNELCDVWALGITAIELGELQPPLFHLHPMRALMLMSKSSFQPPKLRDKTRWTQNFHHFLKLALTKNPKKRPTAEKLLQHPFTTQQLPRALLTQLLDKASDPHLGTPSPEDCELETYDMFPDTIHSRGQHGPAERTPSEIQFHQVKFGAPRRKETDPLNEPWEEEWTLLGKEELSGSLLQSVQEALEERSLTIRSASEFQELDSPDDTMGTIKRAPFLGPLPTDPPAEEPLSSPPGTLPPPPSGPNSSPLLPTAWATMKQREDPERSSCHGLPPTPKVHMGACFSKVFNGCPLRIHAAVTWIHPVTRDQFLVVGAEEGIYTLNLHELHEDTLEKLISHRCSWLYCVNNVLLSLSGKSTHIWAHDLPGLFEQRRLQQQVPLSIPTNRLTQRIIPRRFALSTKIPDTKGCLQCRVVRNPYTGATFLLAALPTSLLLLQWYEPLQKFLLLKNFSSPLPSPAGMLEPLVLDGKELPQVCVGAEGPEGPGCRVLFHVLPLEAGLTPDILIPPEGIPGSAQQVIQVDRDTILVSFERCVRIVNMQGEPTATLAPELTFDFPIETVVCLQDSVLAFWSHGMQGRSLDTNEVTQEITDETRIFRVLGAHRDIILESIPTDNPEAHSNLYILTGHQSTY
# How it was run: (§3)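 Ba/F3-NRAS-G12D or OCI-AML3 cells exposed 2 h to compounds (1 µM, or a dose series in OCI-AML3); phospho-p70S6K1, phospho-AKT S473, phospho-JNK and phospho-p38 assessed by western blot, actin as loading control.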
# Activated CDC42 kinase 1 [7] = target: T2, Activated CDC42 kinase 1 (Homo sapiens, UniProt Q07912); experiment: Inhibition of ACK1 in human OCI-AML3 cells harboring NRAS Q61L mutant assessed as reduction in AKT phosphorylation at S473 after 2 hrs by Western blot analysis; format: cell-based; how it was run: as §3
# T2 sequence (Q07912 whole entry, looked up): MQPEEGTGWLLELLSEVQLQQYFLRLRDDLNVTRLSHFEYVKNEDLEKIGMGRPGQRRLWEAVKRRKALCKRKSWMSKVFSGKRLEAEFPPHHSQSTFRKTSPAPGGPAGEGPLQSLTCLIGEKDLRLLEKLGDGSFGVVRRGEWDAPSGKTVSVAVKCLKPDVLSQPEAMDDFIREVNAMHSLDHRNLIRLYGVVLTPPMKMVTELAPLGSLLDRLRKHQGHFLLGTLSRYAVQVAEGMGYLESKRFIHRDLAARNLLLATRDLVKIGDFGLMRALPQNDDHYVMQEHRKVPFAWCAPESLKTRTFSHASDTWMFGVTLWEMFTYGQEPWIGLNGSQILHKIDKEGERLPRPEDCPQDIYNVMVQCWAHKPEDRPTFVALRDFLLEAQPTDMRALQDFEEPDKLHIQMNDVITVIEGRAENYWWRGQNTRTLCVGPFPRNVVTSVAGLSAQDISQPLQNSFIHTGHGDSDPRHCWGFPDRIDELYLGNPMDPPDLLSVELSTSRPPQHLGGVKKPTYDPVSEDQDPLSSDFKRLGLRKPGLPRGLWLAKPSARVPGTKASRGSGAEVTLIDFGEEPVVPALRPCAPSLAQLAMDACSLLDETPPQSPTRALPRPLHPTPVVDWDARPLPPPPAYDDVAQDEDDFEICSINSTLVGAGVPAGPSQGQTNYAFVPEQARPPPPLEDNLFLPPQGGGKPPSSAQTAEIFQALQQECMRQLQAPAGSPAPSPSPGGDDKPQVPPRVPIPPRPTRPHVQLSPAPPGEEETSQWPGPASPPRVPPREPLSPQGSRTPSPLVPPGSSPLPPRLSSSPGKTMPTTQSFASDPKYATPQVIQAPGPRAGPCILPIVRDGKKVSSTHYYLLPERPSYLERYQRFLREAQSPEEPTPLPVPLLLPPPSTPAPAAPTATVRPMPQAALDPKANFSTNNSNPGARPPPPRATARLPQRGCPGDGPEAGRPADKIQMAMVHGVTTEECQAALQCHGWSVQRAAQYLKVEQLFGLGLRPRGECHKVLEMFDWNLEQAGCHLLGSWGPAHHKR
# BaF3 [8] = experiment: Induction of apoptosis in mouse BA/F3 cells expressing NRAS-G12D mutant assessed as increase in apoptotic cell after 24 hrs by annexin V/propidium iodide staining based FACS analysis; format: functional; how it was run: as §2
# [9] = target: Serine/threonine-protein kinase SIK1 (Homo sapiens) (UniProt P57059); experiment: Inhibition of human SIK1 at 1 uM relative to control
# Sequence of Serine/threonine-protein kinase SIK1 (Homo sapiens) (P57059 whole entry): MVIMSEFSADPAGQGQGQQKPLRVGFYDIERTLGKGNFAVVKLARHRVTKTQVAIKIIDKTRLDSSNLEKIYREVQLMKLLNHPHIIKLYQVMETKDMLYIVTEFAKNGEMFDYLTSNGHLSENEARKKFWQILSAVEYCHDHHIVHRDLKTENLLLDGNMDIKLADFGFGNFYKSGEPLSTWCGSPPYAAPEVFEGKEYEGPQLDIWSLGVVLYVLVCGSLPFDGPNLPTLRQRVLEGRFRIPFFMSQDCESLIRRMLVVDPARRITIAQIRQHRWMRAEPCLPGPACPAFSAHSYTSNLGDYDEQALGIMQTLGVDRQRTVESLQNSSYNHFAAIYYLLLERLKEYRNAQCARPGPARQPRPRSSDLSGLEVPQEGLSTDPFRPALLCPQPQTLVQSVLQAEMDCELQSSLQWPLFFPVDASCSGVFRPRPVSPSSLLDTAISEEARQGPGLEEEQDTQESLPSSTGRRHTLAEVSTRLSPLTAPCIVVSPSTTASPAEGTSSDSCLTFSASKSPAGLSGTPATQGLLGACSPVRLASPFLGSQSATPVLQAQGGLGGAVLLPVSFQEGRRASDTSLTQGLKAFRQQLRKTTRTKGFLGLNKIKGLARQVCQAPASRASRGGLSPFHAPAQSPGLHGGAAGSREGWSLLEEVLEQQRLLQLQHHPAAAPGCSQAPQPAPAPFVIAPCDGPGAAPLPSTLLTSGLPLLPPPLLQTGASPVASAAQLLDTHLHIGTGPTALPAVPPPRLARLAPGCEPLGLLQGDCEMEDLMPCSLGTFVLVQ
# [10] = target: Macrophage colony-stimulating factor 1 receptor (Homo sapiens) (UniProt P07333); experiment: Inhibition of human FMS at 1 uM relative to control
# [11] = target: Tyrosine-protein kinase CSK (Homo sapiens) (UniProt P41240); experiment: Inhibition of human CSK at 1 uM relative to control
# Sequence of Tyrosine-protein kinase CSK (Homo sapiens) (P41240 2-450 limits assumed): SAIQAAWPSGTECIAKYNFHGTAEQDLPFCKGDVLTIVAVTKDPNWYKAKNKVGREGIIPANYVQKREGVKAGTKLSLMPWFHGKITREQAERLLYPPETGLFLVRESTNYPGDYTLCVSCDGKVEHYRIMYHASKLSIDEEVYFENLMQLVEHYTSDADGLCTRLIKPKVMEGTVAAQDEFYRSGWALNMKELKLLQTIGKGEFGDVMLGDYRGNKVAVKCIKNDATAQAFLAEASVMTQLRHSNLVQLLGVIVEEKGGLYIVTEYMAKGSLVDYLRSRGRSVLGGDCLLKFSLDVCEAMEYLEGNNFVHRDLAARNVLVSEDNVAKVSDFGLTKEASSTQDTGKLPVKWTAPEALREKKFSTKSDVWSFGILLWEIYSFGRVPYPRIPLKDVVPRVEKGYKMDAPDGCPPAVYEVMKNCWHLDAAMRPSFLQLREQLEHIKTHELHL
# Activated CDC42 kinase 1 [12] = target: T2, Activated CDC42 kinase 1; conditions: 1 uM
# [13] = AUClast in mouse at 10 mg/kg, po; format: ADME, organism-based; parameters: dose 10 mg/kg, time 0 - last, route oral; conditions: in vivo
# [14] = target: Epithelial discoidin domain-containing receptor 1 (Homo sapiens) (UniProt Q08345); experiment: Inhibition of human DDR1 at 1 uM relative to control
# Sequence of Epithelial discoidin domain-containing receptor 1 (Homo sapiens) (Q08345 whole entry, the tested form may be a part): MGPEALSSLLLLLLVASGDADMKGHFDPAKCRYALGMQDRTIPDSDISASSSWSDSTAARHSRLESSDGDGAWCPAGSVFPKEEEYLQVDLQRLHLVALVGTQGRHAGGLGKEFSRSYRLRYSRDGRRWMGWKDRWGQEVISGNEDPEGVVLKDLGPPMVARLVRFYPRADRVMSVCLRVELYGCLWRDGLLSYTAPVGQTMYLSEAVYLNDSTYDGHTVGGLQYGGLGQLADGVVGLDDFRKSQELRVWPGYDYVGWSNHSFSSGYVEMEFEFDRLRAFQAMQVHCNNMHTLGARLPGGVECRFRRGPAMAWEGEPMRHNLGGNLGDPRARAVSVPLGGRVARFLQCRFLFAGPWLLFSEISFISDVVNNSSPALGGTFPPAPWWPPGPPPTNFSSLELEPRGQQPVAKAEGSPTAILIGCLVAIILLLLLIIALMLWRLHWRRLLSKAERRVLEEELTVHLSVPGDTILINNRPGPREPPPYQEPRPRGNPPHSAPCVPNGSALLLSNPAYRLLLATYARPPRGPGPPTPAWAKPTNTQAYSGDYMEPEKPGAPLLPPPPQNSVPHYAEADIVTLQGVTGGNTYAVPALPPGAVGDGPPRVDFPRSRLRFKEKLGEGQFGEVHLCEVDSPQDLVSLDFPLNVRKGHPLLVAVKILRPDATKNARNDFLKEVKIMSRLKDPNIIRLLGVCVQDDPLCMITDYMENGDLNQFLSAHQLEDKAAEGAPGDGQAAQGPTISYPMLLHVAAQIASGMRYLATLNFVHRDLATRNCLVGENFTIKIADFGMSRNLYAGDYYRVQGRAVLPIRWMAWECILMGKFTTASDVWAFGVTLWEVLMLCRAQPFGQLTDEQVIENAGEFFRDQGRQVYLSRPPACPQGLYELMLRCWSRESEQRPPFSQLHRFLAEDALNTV
# [15] = target: Tyrosine-protein kinase Lyn (Homo sapiens) (UniProt P07948); conditions: 1 uM
# Sequence of Tyrosine-protein kinase Lyn (Homo sapiens) (P07948 2-512 limits assumed): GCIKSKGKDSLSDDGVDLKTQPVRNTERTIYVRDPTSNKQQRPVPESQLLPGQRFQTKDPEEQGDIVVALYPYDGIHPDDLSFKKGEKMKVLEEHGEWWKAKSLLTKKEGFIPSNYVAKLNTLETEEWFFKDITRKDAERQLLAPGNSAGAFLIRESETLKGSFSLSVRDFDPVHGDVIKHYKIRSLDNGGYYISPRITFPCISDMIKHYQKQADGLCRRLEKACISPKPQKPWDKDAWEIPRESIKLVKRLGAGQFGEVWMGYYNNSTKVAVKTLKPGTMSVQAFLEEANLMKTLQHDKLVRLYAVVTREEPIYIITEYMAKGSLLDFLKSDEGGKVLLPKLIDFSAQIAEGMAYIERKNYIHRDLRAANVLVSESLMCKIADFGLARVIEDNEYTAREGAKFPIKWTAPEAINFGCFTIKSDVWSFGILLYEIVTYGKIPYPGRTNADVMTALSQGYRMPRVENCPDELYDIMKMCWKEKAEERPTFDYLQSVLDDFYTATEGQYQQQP
# [16] = target: Vascular endothelial growth factor receptor 2 (Homo sapiens) (UniProt P35968); experiment: Inhibition of human KDR at 1 uM relative to control
# Sequence of Vascular endothelial growth factor receptor 2 (Homo sapiens) (P35968 whole entry): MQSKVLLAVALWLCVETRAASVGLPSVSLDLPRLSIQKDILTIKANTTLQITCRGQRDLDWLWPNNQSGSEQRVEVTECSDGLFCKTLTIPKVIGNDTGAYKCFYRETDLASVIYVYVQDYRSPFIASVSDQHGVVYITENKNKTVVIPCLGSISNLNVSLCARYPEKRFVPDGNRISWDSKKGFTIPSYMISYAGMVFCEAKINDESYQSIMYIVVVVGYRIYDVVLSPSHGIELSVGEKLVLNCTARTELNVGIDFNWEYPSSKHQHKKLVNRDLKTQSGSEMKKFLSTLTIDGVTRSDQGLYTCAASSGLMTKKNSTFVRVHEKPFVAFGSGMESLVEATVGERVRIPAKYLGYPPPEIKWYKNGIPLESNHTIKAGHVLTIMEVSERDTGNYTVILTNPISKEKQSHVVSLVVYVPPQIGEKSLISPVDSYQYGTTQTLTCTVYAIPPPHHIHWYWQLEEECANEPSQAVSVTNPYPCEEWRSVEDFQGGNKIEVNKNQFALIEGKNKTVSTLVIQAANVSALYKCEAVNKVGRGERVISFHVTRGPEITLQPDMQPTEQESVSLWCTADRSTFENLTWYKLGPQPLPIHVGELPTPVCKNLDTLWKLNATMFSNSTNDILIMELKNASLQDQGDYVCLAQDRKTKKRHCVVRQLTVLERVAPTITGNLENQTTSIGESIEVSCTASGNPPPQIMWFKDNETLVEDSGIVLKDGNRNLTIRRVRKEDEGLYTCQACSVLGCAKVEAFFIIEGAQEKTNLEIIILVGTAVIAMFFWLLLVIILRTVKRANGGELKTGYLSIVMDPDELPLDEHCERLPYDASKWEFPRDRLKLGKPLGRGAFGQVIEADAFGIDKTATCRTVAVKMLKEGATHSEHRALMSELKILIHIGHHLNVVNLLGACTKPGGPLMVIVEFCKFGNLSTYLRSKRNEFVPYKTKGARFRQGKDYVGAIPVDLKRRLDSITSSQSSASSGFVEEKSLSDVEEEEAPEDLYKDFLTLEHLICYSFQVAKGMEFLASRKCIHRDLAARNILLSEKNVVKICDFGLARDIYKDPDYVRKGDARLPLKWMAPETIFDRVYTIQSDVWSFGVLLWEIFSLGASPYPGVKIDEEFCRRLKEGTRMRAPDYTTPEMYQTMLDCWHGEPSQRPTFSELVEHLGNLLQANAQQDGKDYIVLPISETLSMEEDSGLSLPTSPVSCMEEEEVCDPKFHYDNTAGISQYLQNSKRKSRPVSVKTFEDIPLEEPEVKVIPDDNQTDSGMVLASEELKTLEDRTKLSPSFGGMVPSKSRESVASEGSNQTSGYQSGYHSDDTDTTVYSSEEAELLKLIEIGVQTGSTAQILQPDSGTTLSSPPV
# [17] = target: Tyrosine-protein kinase JAK2 (Homo sapiens) (UniProt O60674); experiment: Inhibition of human JAK2 at 1 uM relative to control
# [18] = AUCinfinity in mouse at 10 mg/kg, po; format: ADME, organism-based; parameters: dose 10 mg/kg, route oral, time infinity; conditions: in vivo
# [19] = target: Serine/threonine-protein kinase A-Raf (Homo sapiens) (UniProt P10398); experiment: Inhibition of human ARAF at 1 uM relative to control
# OCI-AML-3 [20] = experiment: Antileukemic activity against human OCI-AML3 cells harboring NRAS-Q61L mutant xenografted in immunodeficient po dosed mouse administered qd on day 21 post implantation measured on day 20 post dose; format: functional, organism-based
# BaF3 [21] = experiment: Induction of apoptosis in mouse BA/F3 cells expressing NRAS-G12D mutant assessed as increase in cleaved caspase-3 levels at 5 uM after 24 hrs by Western blot analysis; format: functional, cell-based; how it was run: as §1
# [22] = MRTinfinity in mouse at 10 mg/kg, po; format: ADME, organism-based; conditions: in vivo
# [23] = target: Fibroblast growth factor receptor 2 (Homo sapiens) (UniProt P21802); experiment: Inhibition of human FGFR2 at 1 uM relative to control
# [24] = Cmax in mouse at 10 mg/kg, po; format: ADME, organism-based; parameters: dose 10 mg/kg, route oral; conditions: in vivo
smiles,measurement,setting,value
CC(=O)N1CCN(c2ccc(Nc3ncc4c(n3)N(C)C(=O)N(c3cc(NC(=O)c5cccc(C(F)(F)F)c5)ccc3C)C4)cn2)CC1,Activity,OCI-AML-3 [1],Active
same,Activity,OCI-AML-3 [2],Active
same,Activity,BaF3 [3],Active
same,Activity,OCI-AML-3 [4],Active
same,Activity,OCI-AML-3 [5],15 - 30%
same,inhibition,[6],Dose-dependent effect
same,inhibition,Activated CDC42 kinase 1 [7],Dose-dependent effect
Cc1ccc(NC(=O)c2cccc(C(F)(F)F)c2)cc1N1Cc2cnc(N)nc2N(C)C1=O,Activity,BaF3 [8],Dose-dependent effect
same,inhibition,[9],91.6%
same,inhibition,[10],99.1%
same,inhibition,[11],98.9%
same,Activity,OCI-AML-3 [1],Active
same,inhibition,Activated CDC42 kinase 1 [12],100%
same,Activity,OCI-AML-3 [2],Active
same,AUC(0-t),[13],36400 ng·h/mL
same,Activity,OCI-AML-3 [4],Active
same,inhibition,[14],97.8%
same,Activity,OCI-AML-3 [5],15 - 30%
same,inhibition,[15],99.4%
same,inhibition,[16],96.4%
same,inhibition,[17],94.4%
same,AUC(0-inf),[18],52500 ng·h/mL
same,inhibition,[19],99%
same,Activity,OCI-AML-3 [20],Dose-dependent effect
same,inhibition,[6],Dose-dependent effect
same,Activity,BaF3 [21],Active
same,inhibition,Activated CDC42 kinase 1 [7],Dose-dependent effect
same,MRT inf,[22],18.1 h
same,inhibition,[23],93.5%
same,Cmax,[24],2410 ng/mL
